Laboratory results: ChEMBL document CHEMBL4814034, “Discovery of N-amido-phenylsulfonamide derivatives as novel microsomal prostaglandin E2 synthase-1 (mPGES-1) inhibitors” (Bioorg Med Chem Lett, 2021)

Tests used:
A549 = assay: Cytotoxicity against human A549 cells assessed as cell viability incubated for 24 hrs in presence of IL-1beta by MTT assay; format: cell-based; settings: a549, 24 h
Outline: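 A549 cells exposed to compounds at 1 µM with interleukin-1β (1 ng/mL) for 24 h; viability read by MTT assay.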

Prostaglandin E synthase [1] = molecular target: T1, Prostaglandin E synthase (Homo sapiens, UniProt O14684); assay: Inhibition of mPGES-1 in human A549 cells assessed as reduction in IL-1beta stimulated PGE2 production incubated for 24 hrs by EIA; format: cell-based
T1 sequence (O14684 whole entry): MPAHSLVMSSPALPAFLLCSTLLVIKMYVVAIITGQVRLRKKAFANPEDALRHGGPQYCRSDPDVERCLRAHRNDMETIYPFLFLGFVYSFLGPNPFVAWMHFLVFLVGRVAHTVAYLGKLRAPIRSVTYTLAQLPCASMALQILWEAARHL

Prostaglandin E synthase [2] = molecular target: T2, Prostaglandin E synthase (Mus musculus, UniProt Q9JM51); assay: Inhibition of mPGES-1 in mouse RAW264.7 cells assessed as reduction in LPS-stimulated PGE2 production; format: cell-based
T2 sequence (Q9JM51 whole entry): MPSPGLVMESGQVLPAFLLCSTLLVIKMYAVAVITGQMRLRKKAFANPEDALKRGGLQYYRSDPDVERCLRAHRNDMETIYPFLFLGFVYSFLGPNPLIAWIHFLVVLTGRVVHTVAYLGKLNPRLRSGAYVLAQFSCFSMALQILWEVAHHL

Prostaglandin E synthase [3] = molecular target: T1, Prostaglandin E synthase; assay: Inhibition of mPGES-1 activity in IL-1beta stimulated human A549 cells by cell-free assay
Outline: (§1)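 Cell-free mPGES-1 assay using microsomal preparation from IL-1β-stimulated A549 cells. Preincubated with compounds or DMSO vehicle for 15 min on ice, then reacted 1 min with substrate. PGE2 production measured by EIA kit. Remaining activity expressed as % of control, mean ± SDs (n = 3).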

[4] = Selectivity index, ratio of IC50 for inhibition of mPGES-1 in human A549 cells assessed as reduction in IL-1beta stimulated PGI2 production to IC50 for inhibition of mPGES-1 in human A549 cells assessed as reduction in IL-1 beta stimulated PGE2 production
[5] = molecular target: Voltage-gated inwardly rectifying potassium channel KCNH2 (Homo sapiens, UniProt Q12809); assay: Binding affinity to human ERG
Sequence of Voltage-gated inwardly rectifying potassium channel KCNH2 (Q12809 whole entry): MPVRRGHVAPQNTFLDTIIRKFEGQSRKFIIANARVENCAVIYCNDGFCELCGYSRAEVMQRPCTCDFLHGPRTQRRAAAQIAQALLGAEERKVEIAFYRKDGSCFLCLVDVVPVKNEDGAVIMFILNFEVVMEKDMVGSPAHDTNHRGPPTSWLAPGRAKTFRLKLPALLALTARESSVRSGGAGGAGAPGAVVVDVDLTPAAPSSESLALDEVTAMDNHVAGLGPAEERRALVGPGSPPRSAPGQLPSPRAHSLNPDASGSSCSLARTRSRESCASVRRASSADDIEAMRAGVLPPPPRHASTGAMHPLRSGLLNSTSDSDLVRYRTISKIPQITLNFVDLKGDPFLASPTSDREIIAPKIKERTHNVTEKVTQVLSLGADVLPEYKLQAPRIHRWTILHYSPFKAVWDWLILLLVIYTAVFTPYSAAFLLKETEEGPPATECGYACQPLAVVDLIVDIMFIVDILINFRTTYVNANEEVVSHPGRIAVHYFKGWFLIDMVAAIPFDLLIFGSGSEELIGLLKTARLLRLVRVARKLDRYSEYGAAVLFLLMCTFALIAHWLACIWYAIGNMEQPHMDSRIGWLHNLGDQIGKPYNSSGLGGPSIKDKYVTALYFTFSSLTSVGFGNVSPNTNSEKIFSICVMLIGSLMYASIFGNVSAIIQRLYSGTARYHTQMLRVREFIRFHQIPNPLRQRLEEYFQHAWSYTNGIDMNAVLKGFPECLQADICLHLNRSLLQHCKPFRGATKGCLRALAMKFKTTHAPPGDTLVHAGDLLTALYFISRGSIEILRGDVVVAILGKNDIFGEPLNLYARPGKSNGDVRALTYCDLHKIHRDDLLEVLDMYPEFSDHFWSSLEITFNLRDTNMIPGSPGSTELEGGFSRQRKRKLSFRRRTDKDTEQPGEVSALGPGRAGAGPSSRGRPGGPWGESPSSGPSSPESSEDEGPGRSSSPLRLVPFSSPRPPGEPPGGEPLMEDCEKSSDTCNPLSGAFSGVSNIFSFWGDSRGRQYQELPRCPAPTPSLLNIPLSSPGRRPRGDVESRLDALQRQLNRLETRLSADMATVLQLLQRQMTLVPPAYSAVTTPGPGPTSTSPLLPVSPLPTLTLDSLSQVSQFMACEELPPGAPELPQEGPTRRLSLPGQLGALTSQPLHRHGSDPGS

CYP1A2 = molecular target: T3, CYP1A2 (Homo sapiens, UniProt P05177); assay: Inhibition of CYP1A2 in human liver microsomes assessed as enzyme remaining activity at 10 uM using phenacetin as substrate incubated for 20 mins in presence of NADPH by LC-MS/MS analysis relative to control; format: ADME; settings: probe phenacetin, read-out: Activity
T3 sequence (P05177 whole entry): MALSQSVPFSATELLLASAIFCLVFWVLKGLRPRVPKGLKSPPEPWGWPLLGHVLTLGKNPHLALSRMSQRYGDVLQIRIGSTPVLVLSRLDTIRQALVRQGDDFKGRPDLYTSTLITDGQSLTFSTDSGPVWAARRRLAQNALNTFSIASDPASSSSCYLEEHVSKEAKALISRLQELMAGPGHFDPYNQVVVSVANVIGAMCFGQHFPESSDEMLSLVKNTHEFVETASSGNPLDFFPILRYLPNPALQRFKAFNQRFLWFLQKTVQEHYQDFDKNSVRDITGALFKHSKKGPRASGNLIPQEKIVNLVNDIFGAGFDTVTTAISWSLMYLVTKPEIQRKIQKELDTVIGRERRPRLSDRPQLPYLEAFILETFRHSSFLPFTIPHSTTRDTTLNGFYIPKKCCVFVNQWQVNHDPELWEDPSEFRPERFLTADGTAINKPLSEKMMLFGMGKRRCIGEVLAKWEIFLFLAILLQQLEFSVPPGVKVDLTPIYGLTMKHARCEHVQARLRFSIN
Outline: (§2)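 CYP1A2, 2C9, 2C19, 2D6 and 3A4 activities measured with each compound at 10 µM; result given as % of control activity.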

CYP2C9 = CYP2C9 (Homo sapiens, UniProt P11712); assay: Inhibition of CYP2C9 in human liver microsomes assessed as enzyme remaining activity at 10 uM using diclofenac as substrate incubated for 20 mins in presence of NADPH by LC-MS/MS analysis relative to control; format: ADME; settings: probe diclofenac, read-out: Activity; outline: as §2
Sequence of CYP2C9 (P11712 whole entry): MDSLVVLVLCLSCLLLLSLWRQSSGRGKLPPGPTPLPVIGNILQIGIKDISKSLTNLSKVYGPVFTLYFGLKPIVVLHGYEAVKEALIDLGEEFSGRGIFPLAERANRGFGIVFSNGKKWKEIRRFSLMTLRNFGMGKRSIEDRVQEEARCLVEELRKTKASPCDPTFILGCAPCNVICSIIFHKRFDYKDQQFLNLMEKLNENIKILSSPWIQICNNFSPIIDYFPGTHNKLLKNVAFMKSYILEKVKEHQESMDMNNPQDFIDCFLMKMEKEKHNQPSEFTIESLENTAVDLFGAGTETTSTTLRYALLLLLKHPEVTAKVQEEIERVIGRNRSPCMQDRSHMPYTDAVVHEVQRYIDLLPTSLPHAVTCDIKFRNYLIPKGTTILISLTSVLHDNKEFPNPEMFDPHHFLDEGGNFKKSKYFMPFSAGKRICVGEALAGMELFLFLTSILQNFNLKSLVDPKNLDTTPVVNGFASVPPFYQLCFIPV

CYP2C19 = CYP2C19 (Homo sapiens, UniProt P33261); assay: Inhibition of CYP2C19 in human liver microsomes assessed as enzyme remaining activity at 10 uM using mephenytoin as substrate incubated for 20 mins in presence of NADPH by LC-MS/MS analysis relative to control; format: ADME; settings: probe mephenytoin, read-out: Activity; outline: as §2
Sequence of CYP2C19 (P33261 whole entry): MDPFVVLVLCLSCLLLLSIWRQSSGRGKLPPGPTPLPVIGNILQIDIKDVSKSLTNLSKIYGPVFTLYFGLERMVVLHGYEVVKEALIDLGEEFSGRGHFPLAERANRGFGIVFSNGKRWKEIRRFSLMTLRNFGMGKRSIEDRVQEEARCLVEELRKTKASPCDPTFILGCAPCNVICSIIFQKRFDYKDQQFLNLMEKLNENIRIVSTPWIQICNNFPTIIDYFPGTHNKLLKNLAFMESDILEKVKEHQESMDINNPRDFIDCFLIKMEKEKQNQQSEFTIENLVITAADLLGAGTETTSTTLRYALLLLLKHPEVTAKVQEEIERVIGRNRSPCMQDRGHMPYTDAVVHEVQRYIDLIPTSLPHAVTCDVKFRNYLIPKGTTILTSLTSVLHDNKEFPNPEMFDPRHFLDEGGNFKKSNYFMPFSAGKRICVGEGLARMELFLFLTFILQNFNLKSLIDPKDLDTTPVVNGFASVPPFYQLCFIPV

CYP2D6 = CYP2D6 (Homo sapiens, UniProt P10635); assay: Inhibition of CYP2D6 in human liver microsomes assessed as enzyme remaining activity at 10 uM using bufuralol as substrate incubated for 20 mins in presence of NADPH by LC-MS/MS analysis relative to control; format: ADME; settings: probe bufuralol, read-out: Activity; outline: as §2
Sequence of CYP2D6 (P10635 whole entry): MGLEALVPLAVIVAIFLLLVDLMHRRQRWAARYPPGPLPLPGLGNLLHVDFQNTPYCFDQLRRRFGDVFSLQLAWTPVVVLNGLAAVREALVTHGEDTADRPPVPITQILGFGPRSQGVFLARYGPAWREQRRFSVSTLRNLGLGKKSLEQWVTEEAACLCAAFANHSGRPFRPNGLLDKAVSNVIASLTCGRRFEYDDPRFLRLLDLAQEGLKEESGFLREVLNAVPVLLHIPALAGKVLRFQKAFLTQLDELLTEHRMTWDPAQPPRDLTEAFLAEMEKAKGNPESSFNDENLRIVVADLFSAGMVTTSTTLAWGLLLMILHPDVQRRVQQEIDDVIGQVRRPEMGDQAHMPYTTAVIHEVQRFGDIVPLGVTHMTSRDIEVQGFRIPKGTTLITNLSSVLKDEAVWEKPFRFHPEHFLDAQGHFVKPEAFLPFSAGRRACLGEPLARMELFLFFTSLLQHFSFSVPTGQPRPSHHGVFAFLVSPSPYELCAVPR

CYP3A4 = CYP3A4 (Homo sapiens, UniProt P08684); assay: Inhibition of CYP3A4 in human liver microsomes assessed as enzyme remaining activity at 10 uM using testosterone as substrate incubated for 20 mins in presence of NADPH by LC-MS/MS analysis relative to control; format: ADME; settings: probe testosterone, read-out: Activity; outline: as §2
Sequence of CYP3A4 (P08684 whole entry): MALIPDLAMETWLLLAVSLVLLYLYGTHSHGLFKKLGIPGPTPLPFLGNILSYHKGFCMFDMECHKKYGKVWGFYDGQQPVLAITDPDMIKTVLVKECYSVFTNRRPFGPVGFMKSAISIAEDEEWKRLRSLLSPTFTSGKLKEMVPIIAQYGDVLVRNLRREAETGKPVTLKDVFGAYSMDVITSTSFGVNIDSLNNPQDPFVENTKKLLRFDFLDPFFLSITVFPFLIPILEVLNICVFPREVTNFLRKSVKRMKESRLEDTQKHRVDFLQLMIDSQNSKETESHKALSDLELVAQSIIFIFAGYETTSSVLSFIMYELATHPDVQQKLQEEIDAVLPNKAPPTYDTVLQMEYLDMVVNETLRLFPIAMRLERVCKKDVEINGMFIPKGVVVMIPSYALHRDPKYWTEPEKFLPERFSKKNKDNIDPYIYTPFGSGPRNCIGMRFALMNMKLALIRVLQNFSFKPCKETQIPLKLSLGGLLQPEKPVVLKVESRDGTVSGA

[6] = Metabolic stability in human liver microsomes assessed as parent compound remaining at 1 uM incubated for 30 mins in presence of NADPH by LC-MS/MS analysis; format: ADME, Microsome; settings: read-out: Stabilty
Outline: (§3)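 Single-point metabolic stability in mouse, rat, dog and human liver microsomes. Compound at 1.0 µM incubated with 1.0 mg/mL protein at 37 °C for 30 min; % parent remaining reported.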

[7] = Metabolic stability in dog liver microsomes assessed as parent compound remaining at 1 uM incubated for 30 mins in presence of NADPH by LC-MS/MS analysis; format: ADME, Canis lupus familiaris, Microsome; settings: read-out: Stabilty; outline: as §3
[8] = Metabolic stability in rat liver microsomes assessed as parent compound remaining at 1 uM incubated for 30 mins in presence of NADPH by LC-MS/MS analysis; format: ADME, Microsome; settings: read-out: Stabilty; outline: as §3
[9] = Metabolic stability in mouse liver microsomes assessed as parent compound remaining at 1 uM incubated for 30 mins in presence of NADPH by LC-MS/MS analysis; format: ADME, Microsome; settings: read-out: Stabilty; outline: as §3
[10] = Stability in human plasma assessed as parent compound remaining at 10 uM after 30 mins by UPLC-MS analysis; format: ADME, cell-free; settings: read-out: Stabilty
Outline: (§4)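 Compounds at 10 µM incubated in human or rat plasma; % remaining after 30 min reported.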

[11] = Stability in rat plasma assessed as parent compound remaining at 10 uM after 30 mins by UPLC-MS analysis; format: ADME, cell-free; settings: read-out: Stabilty; outline: as §4
Prostaglandin E synthase [12] = molecular target: T1, Prostaglandin E synthase; assay: Inhibition of mPGES-1 activity in IL-1beta stimulated human A549 cells microsomes assessed as reduction in PGE2 production preincubated for 15 mins followed by PGH2 addition and measured after 1 mins by EIA; parameters: species or system Microsome; outline: as §1
[13] = molecular target: T4, Prostaglandin E synthase (Homo sapiens) (UniProt O14684); assay: Potency index, ratio of MK886 IC50 to test compound IC50 for inhibition of mPGES-1 in human A549 cells microsomes; settings: Microsome
T4 sequence (whole entry): T1 sequence (O14684 whole entry)

Structure (SMILES)	Activity (A549)	IC50 (Prostaglandin E synthase [1])	IC50 (Prostaglandin E synthase [2])	IC50 (Prostaglandin E synthase [3])	Ratio IC50 [4]	IC50 [5]	activity at 20 min, 10 µM (CYP1A2)	activity at 20 min, 10 µM (CYP2C9)	activity at 20 min, 10 µM (CYP2C19)	activity at 20 min, 10 µM (CYP2D6)	activity at 20 min, 10 µM (CYP3A4)	remaining at 0.5 h, 1 µM [6]	remaining at 0.5 h, 1 µM [7]	remaining at 0.5 h, 1 µM [8]	remaining at 0.5 h, 1 µM [9]	remaining at 0.5 h, 10 µM [10]	remaining at 0.5 h, 10 µM [11]	IC50 (Prostaglandin E synthase [12])	Ratio IC50 [13]
O=C(Oc1ccc(OCc2ccccc2)cc1)N(Cc1ccccc1)S(=O)(=O)c1ccc(Cl)cc1	> 1 µM	160 nM	340 nM	7370 nM	8	5200 nM	99.4%	97%	56.9%	> 100%	> 100%	44.9%	37.7%	44.1%	53.4%	> 100%	2.1%	–	–
O=C(Oc1ccc(OCc2ccccc2)cc1)N(Nc1cccc(Cl)c1)S(=O)(=O)c1ccc(Cl)cc1	> 1 µM	150 nM	–	–	–	–	–	–	–	–	–	–	–	–	–	–	–	> 30000 nM	–
O=C(Nc1ccc(OCc2ccccc2)cc1)N(Cc1ccccc1)S(=O)(=O)c1ccc(Cl)cc1	> 1 µM	610 nM	–	–	–	–	–	–	–	–	–	–	–	–	–	–	–	> 30000 nM	–
O=C(Nc1ccc(OCCCCc2ccccc2)cc1)N(Cc1ccccc1)S(=O)(=O)c1ccc(Cl)cc1	> 1 µM	240 nM	–	–	4	> 10000 nM	69.4%	99.9%	8.7%	98.8%	92.5%	> 100%	86.4%	74.5%	79%	45%	1.3%	490 nM	8
CC(C)c1ccc2c(c1)c(SC(C)(C)C)c(CC(C)(C)C(=O)O)n2Cc1ccc(Cl)cc1	> 1 µM	–	–	–	–	–	–	–	–	–	–	–	–	–	–	–	–	–	–
O=C(Oc1ccc(OCc2ccccc2)cc1)N(Nc1ccccc1)S(=O)(=O)c1ccc(Cl)cc1	> 1 µM	190 nM	60 nM	–	–	9600 nM	75.7%	88.4%	77.9%	57.1%	73.6%	66.6%	48.5%	16.3%	42.2%	< 1%	< 1%	610 nM	–
